Compounds with a hit are over-represented: about 7.2% of the library has one in this group of screens.
DAT uptake mod – changed hDAT dopamine uptake under cocaine IC80, either direction, primary screen, cocaine antagonist project, cell-based, LLC-PK1 hDAT, [14C]-dopamine uptake, MLSMR | Sodium-dependent dopamine transporter (Homo sapiens), Q01959 | LLC-PK1 hDAT cells, [14C]-dopamine uptake with cocaine IC80; actives deviate in either direction | B-score at 10 µM | actives 1.3% (n = 110,000) | AID 449768, 2010;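 active means Z score or B-score, a plate-position-corrected score, falls beyond the plate's 99.7% confidence bounds, in either direction; inactive means both scores lie inside the 99.7% bounds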
BAP1 inh – inhibitors of BAP1 deubiquitinase, primary screen, biochemical, Ub-AMC fluorescence, kinetic; Ubiquitin carboxyl-terminal hydrolase BAP1 (Homo sapiens), Q92560; calls only at 20 µM; actives 0.48% (n = 72,000); recombinant BAP1, Ub-AMC hydrolysis fluorescence kinetic; stronger effect = lower value;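 active means activity remaining at or below 50% of control, provided the compound also passes the data quality filters; inactive means the rest, including low values that fail the filters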
Target sequence (Q92560 whole entry, looked up): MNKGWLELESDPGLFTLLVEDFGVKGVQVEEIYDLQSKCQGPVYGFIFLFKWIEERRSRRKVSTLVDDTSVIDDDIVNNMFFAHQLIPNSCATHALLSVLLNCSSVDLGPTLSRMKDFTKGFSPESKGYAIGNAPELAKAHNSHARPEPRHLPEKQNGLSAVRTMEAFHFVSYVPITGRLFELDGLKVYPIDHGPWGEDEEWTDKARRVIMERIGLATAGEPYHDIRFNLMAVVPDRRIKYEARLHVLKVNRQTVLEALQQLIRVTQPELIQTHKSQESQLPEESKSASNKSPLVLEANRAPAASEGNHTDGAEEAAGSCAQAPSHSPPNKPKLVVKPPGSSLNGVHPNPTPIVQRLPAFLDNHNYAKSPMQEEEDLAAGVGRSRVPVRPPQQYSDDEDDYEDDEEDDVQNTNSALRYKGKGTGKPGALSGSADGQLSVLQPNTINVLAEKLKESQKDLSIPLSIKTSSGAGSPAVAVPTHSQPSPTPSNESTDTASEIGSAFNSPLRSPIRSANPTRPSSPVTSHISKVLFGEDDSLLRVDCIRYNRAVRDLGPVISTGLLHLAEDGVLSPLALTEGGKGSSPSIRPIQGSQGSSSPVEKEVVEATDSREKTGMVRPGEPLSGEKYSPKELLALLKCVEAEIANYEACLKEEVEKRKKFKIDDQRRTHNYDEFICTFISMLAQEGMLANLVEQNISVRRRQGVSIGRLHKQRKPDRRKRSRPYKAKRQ
HEK293 NFkB inh – inhibitors of PMA/ionomycin-induced NF-kB reporter, primary screen, antigen receptor NF-kB inhibitor project, cell-based, HEK-293 luciferase reporter, luminescence; HEK-293 NF-kB luciferase reporter; inhibition, % at 3 µM; actives 0.21% (n = 62,000);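 active means inhibition above the mean of all tested compounds plus 3 SD, cut at about 40% in these data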
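System – HEK-293 cells with stable firefly luciferase reporter driven by four HIV NF-kB elements · Doses – one dose, 3 µM · Schedule – 1 h compound pre-incubation, 16 h PMA/ionomycin at 37 °C · Technique – luminescence from luciferase substrate reagent · Measure – percent inhibition normalized per plate to DMSO and reference-inhibitor controls · Replicates – tested once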
M1 antag – antagonists of rat M1 muscarinic receptor; CHO-M1 cells, Fluo-4 calcium, ACh EC80 antagonist mode; stronger effect = lower value; B-score at 10 µM; actives 3.4% (n = 64,000);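 active means calcium fluorescence response, raw or row-and-column corrected B-score, differing from the plate sample mean either way at a set confidence level, mostly lower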
M1 agonist – M1 muscarinic receptor agonists, primary screen, CHO-M1 cells, Fluo-4 calcium, agonist mode. Muscarinic acetylcholine receptor M1. Fluo-4 calcium fluorescence; stronger effect = higher value. B-score at 10 µM. actives 3% (n = 64,000). AID 626, 2007;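 active means fluorescence rise, raw or as B-score row- and column-corrected plate score, outside the 99.7% band of its plate's samples, either direction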
D1 mod – D1 CRE-luciferase signal change, two-sided – cell-based, HEK293 D1, dopamine EC30, D1 allosteric modulator project, primary screen; actives 5.9% (n = 58,000); B-score at 10 µM; dopamine EC30 potentiation; actives deviate in either direction; AID 641, 2007; D(1A) dopamine receptor (Homo sapiens), P21728;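 active means luminescence count or its row- and column-corrected plate score outside the 99.7% band of the plate's sample wells, on either side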
D1 PAM confirm – D1 receptor positive allosteric modulators, retest, confirmation, cell-based, HEK293 D1, CRE-luciferase, duplicate. luminescence at 10 µM. shares compounds with D1 mod. dopamine EC30 potentiation; stronger effect = higher value. actives 88% (n = 2,200);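 active means luminescence in either of two replicates above the same-plate mean plus 3 SD of the low-dose dopamine control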
D1 no dopamine – D1 receptor agonism without dopamine, confirmation, mechanism study for D1 allosteric modulator project, cell-based, HEK293 D1, CRE-luciferase, secondary assay 1. shares compounds with D1 mod. luminescence, no dopamine; stronger effect = higher value. luminescence at 10 µM. actives 0.8% (n = 1,900). AID 646, 2007; in the data active means luminescence above about 3900
Isoprot counter – isoproterenol response counter-screen activity for D1 modulators; HEK293 D1 CRE-luciferase, isoproterenol EC30 counter-screen; shares compounds with D1 mod; actives 63% (n = 2,200); calls only at 10 µM;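 active means luminescence in either replicate above plate mean of wells with a partly effective reference agonist dose plus 3 SD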;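 further: isoproterenol raises cAMP through native beta-adrenoceptor Gs so signal bypasses D1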
A number is an active result; 0 = inactive; - = no result shown; + = active, no number.

SMILES | DAT uptake mod | BAP1 inh | HEK293 NFkB inh | M1 antag | M1 agonist | D1 mod | D1 PAM confirm | D1 no dopamine | Isoprot counter
Fc1cccc(Nc2nc3ccccc3n3nnnc23)c1 | 0 | - | - | - | - | - | - | - | -
Cc1sc2nc(C3CC3)nc(NCCNS(C)(=O)=O)c2c1C | 0 | 0 | 0 | 0 | 0 | 6.46 | 10452 | 0 | 0
Cc1nc(COC(=O)c2c(C)nn(-c3ccccc3)c2C)cs1 | 0 | 0 | 0 | 0 | 0 | 6.9 | 8048 | 0 | +
COc1ccc(-c2nc(CN3CCC(C(=O)NC(C)C)CC3)c(C)o2)cc1OC | - | 0 | 0 | 0 | 0 | 0 | - | - | -
O=C(Nc1cccc2c1C(=O)c1ccccc1C2=O)c1cccc(F)c1 | - | 0 | - | - | - | - | - | - | -
COc1cc2c(cc1OC)-c1cc(NC3CCCCCCC3)nc(=O)n1CC2 | 0 | - | 0 | 0 | 0 | 7.6 | 20716 | 0 | +
COC(=O)c1cc(OC)c(OC)cc1N=CC1=C(O)CC(C)(C)CC1=O | 0 | 0 | 0 | 0 | 0 | 4.1 | 9648 | 0 | +
Cc1cc(=O)oc2c1ccc1oc(/C(=N/O)c3ccccc3)c(C)c12 | 0 | 0 | 0 | 0 | 0 | 5.2 | 7656 | 0 | +
C=CCOc1nc(-c2ccncc2)nc2ccccc12 | 0 | 0 | - | 0 | 0 | 6.5 | 15684 | - | +
COc1ccc(-c2noc(CSc3nc(-c4ccccc4)cc(=O)[nH]3)n2)cc1OC | 0 | 0 | 0 | 0 | 0 | 7.6 | 7928 | - | +
CCCCCn1c(SC(C)C(C)=O)nc2c1c(=O)[nH]c(=O)n2C (centres undefined) | 0 | 0 | 0 | 0 | 0 | 8 | 20968 | 0 | +
COc1ccc(-c2cc3nc(C4CCN(C(=O)OC(C)(C)C)CC4)c(C(=O)O)cn3n2)cc1 | 0 | 0 | 0 | 0 | 0 | 9.2 | 14492 | 0 | +
CCOC(=O)CCn1c2nc(C)cc(C)c2c(=O)n1-c1ccccc1 | 0 | 0 | 0 | 0 | 0 | 2.2 | 0 | 0 | 0
CCn1cc(C(=O)OCC(=O)OC2CC(C)CCC2C(C)C)c(=O)c2ccc(C)nc21 (centres undefined) | 0 | 0 | 0 | 0 | 0 | 6.4 | 9780 | 0 | 0
Nc1nc2n(n1)C(c1cccs1)CC(c1ccc(F)cc1)N2 (centres undefined) | 0 | 0 | - | 0 | 0 | - | - | - | -
c1ccc(CN2CCN(c3nc(-c4ccccc4)nc4ccccc34)CC2)cc1 | 0 | - | - | - | - | - | - | - | -
CCOC(=O)CC(=O)CSc1ccc2nnc(-c3cccc(F)c3)n2n1 | 0 | 0 | 0 | 0 | 0 | 0 | - | - | -
COc1ccc(N2CCN(Cc3nc(N)nc(N4CCCc5ccccc54)n3)CC2)cc1 | 0 | 0 | 0 | - | - | 5.7 | 13244 | 0 | +
O=C(Nc1ccccc1F)c1cc(F)ccc1[N+](=O)[O-] | - | 0 | - | - | - | - | - | - | -
CCN(CC)c1nc(C#N)nc(N(CC)CC)n1 | 0 | 0 | 0 | 0 | 0 | 14 | 15976 | 0 | +
COc1ccc(CCn2c(N)cc(=O)[nH]c2=S)cc1OC | 0 | 0 | 0 | 0 | 0 | 11 | 16604 | 0 | +
COc1ccc(CN2CCN(Cc3ccco3)CC2)cc1Br | - | 0 | - | - | - | - | - | - | -
CCOC(=O)c1cccnc1SCc1cc(=O)n2ccccc2n1 | 0 | 0 | 0 | 0 | 0 | 4.4 | 10728 | 0 | +
N#CCCCCn1c(-c2cncs2)nc2ccccc21 | 0 | 0 | 0 | 0 | 0 | 4.7 | 17344 | 0 | +
CCOC(=O)c1c(NC(=O)CSc2nnnn2CC)sc(C)c1C | 0 | 0 | 0 | 0 | 0 | 3.9 | 13084 | 0 | +
SMILES | DAT uptake mod | BAP1 inh | HEK293 NFkB inh | M1 antag | M1 agonist | D1 mod | D1 PAM confirm | D1 no dopamine | Isoprot counter
Cc1ccc(-n2ncc3c(=O)[nH]c(SC(C)C)nc32)cc1 | 0 | 0 | 0 | 0 | 0 | 17.5 | 12920 | 0 | +
CC(Sc1nc(N2CCOCC2)c2c(c1C#N)CC(C)(C)OC2)C(=O)Nc1ccccc1 (centres undefined) | 0 | 0 | 0 | 0 | 0 | 5.2 | 9724 | 0 | +
COc1ccccc1NC(=O)c1c(NC(=O)c2ccccc2F)sc(-c2ccccc2)c1C | - | 0 | - | - | - | - | - | - | -
C/C=C/Cn1c(SCc2ccc(C)cc2)nc2c1c(=O)[nH]c(=O)n2C | 0 | 0 | 0 | 0 | 0 | 12 | 26548 | 0 | +
CCOc1ccc(C2C(C#N)=C(N)SC(N)=C2C#N)cc1OCC | 0 | - | 0 | 0 | 0 | 5.4 | 13032 | 0 | +
CC(C)(C)c1ccc(OCC(=O)Nc2ccc3oc(-c4ccncc4)nc3c2)cc1 | - | 0 | - | - | - | - | - | - | -
CCCCC(=O)Nc1ncc2c(n1)CC(C)(C)CC2=O | 0 | 0 | 0 | 0 | 0 | 3 | 0 | - | 0
COc1nc(NCCC2=CCCCC2)nc(OC)n1 | 0 | 0 | 0 | 0 | 0 | 7.2 | 8312 | 0 | +
N#Cc1c2n(c3c(=O)n(Cc4ccccc4Cl)cnc13)CCCCC2 | 0 | 0 | 0 | 0 | 0 | 8.6 | 11076 | 0 | +
COc1ccc(-c2cn3ccccc3n2)cc1OC | 0 | 0 | 0 | 0 | 0 | 12 | 12712 | - | +
Cc1nc2scc(-c3cccs3)c2c(=O)n1-n1cccc1 | 0 | 0 | 0 | 0 | 0 | 4.1 | 9316 | 0 | +
CCCC(=O)c1c(NC(C)C)cc(C)oc1=O | 0 | 0 | 0 | 0 | 0 | 5.68 | 12004 | 0 | +
CCOC(=O)c1c(NC(=O)CSc2n[nH]c(CNc3ccccc3)n2)sc(C)c1C | 0 | - | - | - | - | - | - | - | -
Cc1cccc(C2CC(c3ccccc3)Nc3nc(N)nn32)c1 (centres undefined) | 0 | 0 | 0 | 0 | 0 | 18 | 16344 | 0 | +
CCOC(=O)c1cc2c(=O)n3ccccc3nc2n(CCCOC)c1=NC(=O)c1cccnc1 | - | - | 0 | 0 | 0 | 3.8 | 9344 | 0 | 0
O=C(CCc1nc2ccccc2[nH]1)N1CCN(C(=O)c2ccco2)CC1 | - | 0 | 0 | 0 | 0 | 0 | - | - | -
COc1ccc(OC)c(C=Cc2[nH]c(=O)[nH]c(=O)c2[N+](=O)[O-])c1 | - | 0 | - | - | - | - | - | - | -
CCCC(c1nnnn1Cc1cccs1)N1CCN(c2ccc(OC)cc2)CC1 (centres undefined) | 0 | 0 | 0 | 0 | 0 | 0 | - | - | -
O=[N+]([O-])c1ccc(N2CCN(c3ccc([N+](=O)[O-])c4cccnc34)CC2)c(Cl)c1 | - | 0 | - | - | - | - | - | - | -
COc1ccccc1C1C=C(c2ccc(Cl)cc2)Nc2nc(N3C(=O)CCC3=O)nn21 (centres undefined) | 0 | 0 | 0 | 0 | 0 | 0 | - | - | -

Assay outcomes deposited in PubChem BioAssay by several laboratories.
